# Screening results (PubChem)
# hERG rescue: hERG (human) protection from proarrhythmic block. CHO-hERG, FluxOR thallium flux, dofetilide IC70 present. activation (rescue from dofetilide block), less the hit threshold, % at 10 µM. hit rate 0.51% among 310,000. AID 1511;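 active = activation above the mean of controls blocked by dofetilide plus 5 SD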;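 also: thallium influx through hERG after potassium depolarization seen as dye fluorescence rise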
# KCNK9 inh: blocks the human KCNK9 two-pore domain potassium channel. B-score at 10 µM. Q9NPC2. hit rate 1.2% among 310,000. AID 488922. HEK293 KCNK9, FluxOR thallium flux fluorescence; active compounds read low;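 active = ratio B-score over 3 SD below the library mean, with starting fluorescence within 5 SD of its mean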;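 also: negative B-score means less thallium flux so channel inhibition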
# KCNK3 inh: human KCNK3 channel inhibition, primary screen; O14649; AID 602410; CHO-KCNK3 thallium flux, FluxOR fluorescence; active compounds read low; B-score at 10 µM; hit rate 0.84% among 340,000;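 active = B-score under library mean minus 4 SD, starting fluorescence ratio at most library mean plus 5 SD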;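 also: more negative B-score means stronger inhibition of thallium flux through KCNK3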
# KCNQ1 block: blocks the human KCNQ1 potassium channel; P51787; hit rate 1.3% among 310,000; CHO-K1 KCNQ1, FluxOR thallium flux fluorescence; active compounds read high; B-score at 10 µM;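 active = compounds whose thallium flux B-score, printed positive for inhibition, exceeds three library SD while starting fluorescence stays within three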;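 also: channel opened by potassium depolarization with thallium stimulus after 20 min compound exposure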
# Kir21 block: Kir2.1 (mouse) channel inhibition. HEK293-Kir2.1, FluxOR thallium flux fluorescence; active compounds read low. AID 1672. hit rate 0.85% among 310,000. P35561. B-score at 10 µM;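 active = fluorescence ratio B-score at or below minus 3 SD of library scores, with starting-brightness B-score within 2 SD, cut at about -4.2 in these data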;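 also: channel flux triggered by added potassium and thallium sulfate stimulus; B-score of peak minus minimum fluorescence over baseline after thallium stimulus; more negative B-score means stronger Kir2.1 block with less thallium influx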
# KCNQ1 act: potentiates or activates the human KCNQ1 potassium channel; CHO-K1 KCNQ1, thallium flux FluxOR fluorescence; active compounds read high; hit rate 0.35% among 310,000; P51787; AID 2648; B-score at 10 µM;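 active = fluorescence ratio B-score, a plate-corrected score, at least three library SD, with initial intensity B-score within 5 SD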
#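 Test system: CHO-K1 cells stably expressing KCNQ1 / Medium: assay buffer / Also added: depolarizing K+/Tl+ stimulus, K2SO4 and Tl2SO4 each 12.5 mM in 5x stock / Incubation: 90 min dye loading and 20 min compound exposure, both at room temperature / Signal: thallium influx via FluxOR fluorescence, kinetic imaging / Evaluation: B score of baseline-normalized fluorescence ratio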
# KCNQ1 inh valid: human KCNQ1 channel inhibition, validation assay; AID 588353; hit rate 93% among 1,600; shares compounds with KCNQ1 block; KCNQ1 cell line, FluxOR thallium flux fluorescence; inhibition, % at 10 µM;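 active = primary screen active, with duplicate mean exceeding buffer control mean plus 3 SD of buffer wells, cut at about 28% in these data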;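 also: 0% = buffer control ratio and 100% = XE991 inhibitor control ratio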
# CHO KCNQ1 ctr: counter-screen for KCNQ1 inhibitors: effect in parental CHO cells; shares compounds with KCNQ1 block; parental CHO-K1, FluxOR thallium flux fluorescence ratio; active compounds read low; zero means no signal rise above baseline; fluorescence ratio (Tl flux) at 10 µM; hit rate 21% among 1,600; AID 588366;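 active = mean of duplicate thallium-flux fluorescence ratios in parental host cells more than 5 SD below the buffer control mean, cut at about 0.38 in these data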;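 also: ratio is peak minus minimum fluorescence divided by baseline fluorescence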
# KCNQ1 APC inh: human KCNQ1 inhibition validated by electrophysiology; shares compounds with KCNQ1 block; KCNQ1-CHO cells, automated patch clamp current; hit rate 20% among 490; AID 624120; calls only at 10 µM;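 active = KCNQ1 current drop exceeding 3 SD of negative control wells, seen in both duplicate runs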;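 also: steady state current during a 2 s step from -80 to +40 mV; negative values mean current inhibition and positive values mean potentiation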
# KCNQ2 inh: rat KCNQ2 inhibition in KCNQ1 inhibitor specificity screen. shares compounds with KCNQ1 block. KCNQ2 cells, FluxOR thallium flux fluorescence. inhibition, % at 10 µM. hit rate 71% among 1,600;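 active = mean percent inhibition of the KCNQ2 thallium signal more than 5 SD above the buffer-only control wells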;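 also: KCNQ2 expressed in CHO cells; 0% = buffer control wells and 100% = XE-991 inhibitor control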
# KCNQ1 KCNE1 spec: human KCNQ1/KCNE1 inhibition in KCNQ1 specificity screen; shares compounds with KCNQ1 block; KCNQ1/KCNE1 cells, FluxOR thallium flux fluorescence; inhibition, % at 10 µM; hit rate 77% among 1,600; AID 652147;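 active = mean percent inhibition of duplicate wells above the buffer-only control mean plus 3 SD of those controls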;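 also: 0% = buffer only wells and 100% = XE-991 inhibitor control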
# Target sequence (P51787 whole entry, looked up): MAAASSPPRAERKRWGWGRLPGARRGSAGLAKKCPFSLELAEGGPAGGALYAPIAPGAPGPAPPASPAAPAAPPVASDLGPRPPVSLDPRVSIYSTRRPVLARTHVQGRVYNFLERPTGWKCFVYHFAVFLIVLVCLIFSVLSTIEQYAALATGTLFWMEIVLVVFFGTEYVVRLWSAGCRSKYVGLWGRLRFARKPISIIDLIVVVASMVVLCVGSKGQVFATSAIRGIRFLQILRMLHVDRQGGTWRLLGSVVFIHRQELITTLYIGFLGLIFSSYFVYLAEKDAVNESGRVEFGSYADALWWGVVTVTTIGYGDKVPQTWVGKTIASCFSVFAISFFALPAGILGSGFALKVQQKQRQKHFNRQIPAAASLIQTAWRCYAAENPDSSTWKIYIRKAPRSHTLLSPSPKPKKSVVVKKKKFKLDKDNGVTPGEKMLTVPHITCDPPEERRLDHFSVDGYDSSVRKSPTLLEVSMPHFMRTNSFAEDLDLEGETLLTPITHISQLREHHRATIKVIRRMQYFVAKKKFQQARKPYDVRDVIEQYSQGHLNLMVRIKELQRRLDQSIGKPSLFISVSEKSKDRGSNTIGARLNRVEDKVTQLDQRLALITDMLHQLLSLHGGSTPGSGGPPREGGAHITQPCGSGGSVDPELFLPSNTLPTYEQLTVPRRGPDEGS
# The depositor's hits bear a star; i = inactive; . = no result given; + = active, no number. Sampled rows, rich in hits. Any-hit rate of the full collection: about 3.7%.
SMILES,hERG rescue,KCNK9 inh,KCNK3 inh,KCNQ1 block,Kir21 block,KCNQ1 act,KCNQ1 inh valid,CHO KCNQ1 ctr,KCNQ2 inh,KCNQ1 KCNE1 spec,others
COc1cc(C(=O)NNC(=O)COc2ccc(Cl)cc2)ccc1OCC(=O)N1CCOCC1,.,.,i,.,.,.,.,.,.,.,
C=CCN=C1CCCc2c1[nH]c1ccc(C)cc21,-15.1,i,i,6*,-0.54,i,54.5*,0.468,i,46.5%*,
O=C(COC(=O)c1cccs1)Nc1ccccc1[N+](=O)[O-],-11.8,i,i,i,-0.04,i,.,.,.,.,
O=C(Nc1ccccc1N1CCCCC1)C1CCN(S(=O)(=O)c2cccc(C(F)(F)F)c2)CC1,-9.3,i,i,6*,-0.72,i,62.0*,0.472,109.7%*,48.0%*,
Cc1ccc(S(=O)(=O)N(C)C)cc1NC(=O)COc1ccccc1C(=O)Nc1ccccc1,-8.6,i,i,i,-0.31,i,.,.,.,.,
CC(C)NC(=O)N(C)C[C@@H]1Oc2ccc(NC(=O)CCN3CCOCC3)cc2CC(=O)N([C@@H](C)CO)C[C@@H]1C,.,.,i,.,.,.,.,.,.,.,
CCCn1c(CN2CCN(c3cccc(Cl)c3)CC2)nc2c1c(=O)n(C)c(=O)n2C,-20.3,i,i,7*,-0.35,i,80.0*,0.488,127.3%*,35.5%*,
Cc1cccc(N2C(=O)c3cccc4c(N(C)CCO)ccc(c34)C2=O)c1,-17.2,i,i,7*,-5.02,i,121.5*,0.25*,i,i,
CN1CCN(C2=Cc3ccc(Cl)cc3Sc3ccc(F)cc32)CC1,-18.4,i,i,6*,-0.5,i,173.0*,0.419,116.0%*,188.5%*,KCNQ1 APC inh=i
CCC(C)(C)c1ccc(OCC(=O)Nc2ccncc2)cc1,-23.2,i,i,8*,1.95,i,138.5*,0.435,92.0%*,72.0%*,KCNQ1 APC inh=i
O=C1c2ccccc2CC1(Cc1ccccc1)Cc1ccccc1,-9.7,i,i,9*,0.11,i,123.5*,0.329*,114.0%*,164.5%*,
CC(N)=Nc1ccc([N+](=O)[O-])cc1,-7.0,i,i,i,2.01,i,.,.,.,.,
CCCCCCCCCCCCN1[C@@H](CC(=O)OC)c2cc(C(F)(F)F)ccc2S1(=O)=O,-2.9,i,i,i,1.53,i,.,.,.,.,
CCOc1ccccc1CNS(=O)(=O)c1ccc2c(c1)oc(=O)n2C,-2.3,i,i,i,-2.22,i,.,.,.,.,
COc1c(S(=O)(=O)N2CCN(C)CC2)ccc(Cl)c1Cl,0.3,i,i,7*,0.18,i,0.0,0.486,i,56.0%*,
CC(C)(C)c1ccc(OCCCC(=O)Nc2cccc(S(=O)(=O)N3CCOCC3)c2)cc1,.,.,i,.,.,.,.,.,.,.,
COc1ccc(CN2CCC(=O)N(CCO)CC2)cc1OC,-9.0,i,i,i,-0.06,i,.,.,.,.,
CCCCCCCCCn1ccc(=N)cc1,-18.2,i,i,7*,-0.27,i,70.5*,0.486,70.7%*,i,
COc1ccc(Cl)cc1NC(=S)NCCc1ccc(F)cc1,-12.2,i,i,6*,-4.64*,i,64.0*,0.491,114.0%*,50.5%*,
CCc1c(O)nc(SCC(=O)Nc2ccc(OC)cc2)n(C2CCCCC2)c1=O,-16.2,i,i,i,1.23,i,.,.,.,.,
N#Cc1c(C(F)(F)F)cc(=O)n2c1[nH]c1ccccc12,-12.5,i,i,6*,-0.7,i,38.5*,0.527,107.0%*,i,
O=C(NCC1CC1)c1ccc(Nc2nc3ccc(Br)cc3[nH]2)cc1,-13.3,i,i,i,2.97,i,.,.,.,.,
CC(NC(=O)NC1CCCCC1)C(c1cccs1)N1CCN(Cc2ccccc2)CC1 (configuration not stated),-9.9,i,i,i,0.8,i,.,.,.,.,
CCCCNc1ccc2c3c(cccc13)C(=O)N(CCCC)C2=O,-12.9,i,i,24*,-7.96,i,+,0.0105*,i,i,
CNC(=O)COc1coc(CN2CCN(c3ccc(OC)cc3)CC2)cc1=O,-3.0,i,i,i,-0.55,i,.,.,.,.,
SMILES,hERG rescue,KCNK9 inh,KCNK3 inh,KCNQ1 block,Kir21 block,KCNQ1 act,KCNQ1 inh valid,CHO KCNQ1 ctr,KCNQ2 inh,KCNQ1 KCNE1 spec,others
Cn1c(CCN2CCCCC2)nc2cc(NS(=O)(=O)c3ccc(Cl)cc3)ccc21,-19.1,i,i,8*,-2.72,i,0.0,0.558,i,57.5%*,
Cc1ccc(C)c(-c2cc(C(=O)Nc3nccs3)c3ccccc3n2)c1,-8.4,-7.85*,i,8*,0.37,i,88.0*,0.5,101.7%*,125.0%*,KCNQ1 APC inh=i
C=CCn1c(SCC(=O)O)nc2sc(CC)cc2c1=O,-4.7,i,i,i,0.41,i,.,.,.,.,
Cc1cc(OCc2cc(C(=O)NCCN3CCCCC3CO)no2)cc(C)c1Cl (configuration not stated),-22.5,i,i,i,-3.13,i,.,.,.,.,
O=C(O)c1cc(NS(=O)(=O)c2cccc3ccccc23)ccc1O,-2.3,i,i,i,1.44,i,.,.,.,.,
COc1ccc(NC(=O)NCCN2CCN(c3cc(OC)ccc3OC)CC2)cc1,-6.8,i,i,i,-0.1,i,.,.,.,.,
CCc1nn(CCCC(=O)NCc2ccco2)c(=O)c2cc3occc3n12,-7.4,i,i,i,1.06,i,.,.,.,.,
Cc1ccc(N2C(=O)c3ccccc3C2C(=O)c2ccc(C)c(C)c2O)cc1 (configuration not stated),-6.0,i,i,7*,1.89,i,90.5*,0.365*,103.3%*,74.0%*,
Cc1cccc(C(=O)OC(C)C(=O)Nc2ccc(S(=O)(=O)N3CCCC3)cc2)c1O (configuration not stated),-17.6,i,i,10*,0.92,i,136.0*,0.379*,117.0%*,177.5%*,
Cc1ccccc1OCCCCn1cnc2ccccc21,-15.6,i,i,9*,-1.35,i,136.5*,0.471,100.3%*,59.0%*,KCNQ1 APC inh=i
Cc1cccc(NC(=O)c2cc(-c3ccc(C)s3)nc3ccccc23)n1,-11.0,-7.25*,i,6*,0.18,i,92.5*,0.432,97.7%*,149.0%*,KCNQ1 APC inh=i
Cc1ccc(CNC(=O)/C=C/c2ccc(Br)o2)cc1,-13.0,i,i,i,2.15,i,.,.,.,.,
CCn1c(SCC(=O)OC)nc2sc3c(c2c1=O)CCC3,-2.7,i,i,i,-0.51,i,.,.,.,.,
